The results in this text go back to ChEMBL document CHEMBL1129531, “2-substituted piperazines as constrained amino acids. Application to the synthesis of potent, non carboxylic acid inhibitors of farnesyltransferase” (J Med Chem, 1996).

pIC50: −log10 of the molar value. ≈ marks a conversion by molar mass, not a printed value.

The nature of assay [1]: Inhibition of anchorage-independent growth of ras-transformed cells in soft agar. The format is functional. The procedure, abridged: (§1)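 RAT1 cells transformed with v-ras or v-raf were grown in soft agar with compound. MIC is the minimum concentration reducing the size and number of colonies relative to vehicle-treated control. A v-mos-transformed cell line served as control, tested up to 2.5 µM.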

Assay [2] is described as follows: Inhibition of human Geranylgeranyl transferase type I. The procedure, abridged: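 Recombinant human GGTase I. IC50 reported ±SEM with the number of determinations given.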
Assay [3] addresses Protein farnesyltransferase (Rattus norvegicus, UniProt Q02293+Q04631). The experiment in a line: Inhibition of post-traslational processing of Ras protein in RAT1 cell line. The format is functional, cell-based. The procedure, abridged: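 RAT1 cells transformed with viral Ha-ras were incubated with compound for 24 h, then lysed. Ras was immunoprecipitated and resolved by denaturing gel electrophoresis to detect inhibition of post-translational processing (farnesylation). IC50 derived.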

The next assay concerns Rat1. The experiment in a line: Highest nontoxic concentration in RAT1 cells. The format is functional. In short, it runs like this: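 Cultured RAT1 cells; viability assessed by viable staining with MTT. Value is the highest nontoxic concentration, i.e. the concentration compatible with ≥90% cell survival.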
Assay [4] deals with Protein farnesyltransferase (Homo sapiens, UniProt P49354+P49356). The experiment in a line: Inhibition of [3H]FPP incorporation into Ha-Ras by Farnesyltransferase. The format is protein-complex assay. In short, it runs like this:
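Recombinant human Ha-Ras protein as acceptor, with [³H]FPP as farnesyl donor. Read-out is FTase-catalyzed radiolabel incorporation into Ha-Ras. IC50 is the concentration giving 50% inhibition, reported ±SEM with the number of determinations given.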

For assay [5], the target named is Geranylgeranyl transferase type I (Bos taurus, UniProt P29702+Q5EAD5). Kind of assay: Inhibition of bovine Geranylgeranyl transferase type I. The format is protein-complex assay. In short, it runs like this:
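Type-I GGTase from bovine source. IC50 reported ±SEM with the number of determinations given.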

Assay [6] in a line: Inhibition of anchorage-independent growth of raf-transformed cells in soft agar. The format is functional. The procedure, abridged: as §1

`N[C@@H](CS)CN1CCN(C(=O)c2cccc3ccccc23)C[C@@H]1CCOC1CC1` returned an MIC in assay [1] of 2.5 µM (≈ 1.03 µg/mL). Further, the figures for the pIC50 in assay [2], in assay [3] and in assay [4] were 5.41, 6.30 and 9.00, respectively. In the assay on Rat1, this molecule displayed a CTE of 25 µM.
As for `CCCC[C@H]1CN(C(=O)c2cccc3ccccc23)CCN1C[C@@H](N)CS`, the MIC was 10 µM (≈ 3.86 µg/mL) in assay [1] and above 10 µM in assay [6]. Besides, the pIC50 is 6.30 in assay [3], 6.80 in assay [5] and 9.00 in assay [4]. The molecule also showed a CTE in the assay on Rat1 of 10 µM.
On to `COCC[C@H]1CN(C(=O)c2cccc3ccccc23)CCN1C[C@@H](N)CS`, for which the MIC was 10 µM (≈ 3.88 µg/mL) in assay [1] and above 50 µM in assay [6]. The pIC50 in assay [3] was 6.30; in assay [5] it was 5.00; in assay [4], 8.52. Moreover, the CTE with Rat1 was above 100 µM.
As to `CCCC[C@H]1CN(C(=O)c2ccccc2)CCN1C[C@@H](N)CS`, in assay [4], the pIC50 is 7.62.
For the molecule `CCCC[C@H]1CN(C(=O)c2cccc(C)c2C)CCN1C[C@@H](N)CS`, the pIC50 in assay [5] is 6.44; in assay [4] it was 8.30.
Regarding `Cc1cccc(C(=O)N2CCN(C[C@@H](N)CS)CC2)c1C`, the pIC50 in assay [5] was 5.55; in assay [4] it was 6.80.
Molecule `CC[C@H]1CN(C(=O)c2cccc(C)c2C)CCN1C[C@@H](N)CS` showed a pIC50 in assay [4] of 7.17.
